Experimental data taken from ChEMBL document CHEMBL3588823, “Design, synthesis and biological evaluation of novel 5-oxo-2-thioxoimidazolidine derivatives as potent androgen receptor antagonists” (Eur J Med Chem, 2015).

How the values were obtained:
Androgen receptor [1] = biological target: T1, Androgen receptor (Homo sapiens, UniProt P10275); experiment: Partial agonist activity at androgen receptor (unknown origin)
T1 sequence (P10275 whole entry): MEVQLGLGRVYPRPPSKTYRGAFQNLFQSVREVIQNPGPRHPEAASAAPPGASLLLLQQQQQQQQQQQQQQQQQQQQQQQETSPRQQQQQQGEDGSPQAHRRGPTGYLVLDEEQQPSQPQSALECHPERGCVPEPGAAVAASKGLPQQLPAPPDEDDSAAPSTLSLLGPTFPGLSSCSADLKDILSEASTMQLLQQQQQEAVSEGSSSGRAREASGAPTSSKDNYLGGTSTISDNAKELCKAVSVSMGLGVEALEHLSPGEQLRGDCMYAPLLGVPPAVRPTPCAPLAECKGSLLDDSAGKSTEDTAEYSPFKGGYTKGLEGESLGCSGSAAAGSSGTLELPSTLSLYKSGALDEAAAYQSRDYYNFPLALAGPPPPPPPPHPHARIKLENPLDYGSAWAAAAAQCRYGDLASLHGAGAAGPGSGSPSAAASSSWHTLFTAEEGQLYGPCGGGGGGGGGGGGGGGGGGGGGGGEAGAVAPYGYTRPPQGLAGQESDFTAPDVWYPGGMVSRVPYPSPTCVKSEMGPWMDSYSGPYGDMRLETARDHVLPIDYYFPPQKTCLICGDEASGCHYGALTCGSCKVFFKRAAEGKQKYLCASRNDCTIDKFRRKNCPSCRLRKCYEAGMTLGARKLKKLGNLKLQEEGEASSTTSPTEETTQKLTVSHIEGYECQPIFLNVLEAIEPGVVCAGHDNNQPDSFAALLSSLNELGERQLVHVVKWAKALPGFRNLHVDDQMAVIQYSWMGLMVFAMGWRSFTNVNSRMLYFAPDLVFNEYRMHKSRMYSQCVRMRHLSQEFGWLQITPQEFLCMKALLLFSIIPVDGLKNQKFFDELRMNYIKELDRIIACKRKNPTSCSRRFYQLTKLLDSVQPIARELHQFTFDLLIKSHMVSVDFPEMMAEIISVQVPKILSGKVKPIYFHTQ
Method in brief: (§1)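 LNCaP cells seeded at 10,000 per well in RPMI 1640 with 10% charcoal-stripped serum and 1% AAS, then held 3 days at 37 °C. Medium was then replaced with serial compound dilutions, either without DHT (agonism mode) or with DHT (antagonism mode).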

LNCaP = experiment: Antiproliferative activity against human LNCAP cells after 3 days; type: functional, cell-based; method in brief: as §1
Androgen receptor [2] = biological target: T1, Androgen receptor; experiment: Antagonist activity at androgen receptor (unknown origin)
[3] = MRT (last) in rat at 5 mg/kg, po; type: ADME, organism-based; settings: in vivo
Method in brief: (§2)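 Rats (n = 3) were given a single 5 mg/kg oral dose in 0.5% HPMC. Blood was taken into EDTA tubes at 15 and 30 min and 1, 2, 4, 8 and 24 h. Plasma was obtained by centrifugation and proteins were precipitated with acetonitrile. Bioavailability was calculated against a 1 mg/kg iv dose.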

Rattus norvegicus [4] = experiment: (§3) Cmax in rat at 5 mg/kg, po; type: ADME, organism-based; set-up: dose 5 mg/kg, route oral; settings: in vivo; method in brief: as §2
[5] = (§4) Clearance in rat at 1 mg/kg, iv; type: ADME, organism-based; settings: in vivo
Method in brief: (§5)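 Rats (n = 3) were given a single 1 mg/kg iv dose in 20% hydroxypropyl-β-cyclodextrin. Blood was taken into EDTA tubes at 5, 15 and 30 min and 1, 2, 4, 8 and 24 h. Plasma was obtained by centrifugation and proteins were precipitated with acetonitrile before analysis.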

[6] = Oral bioavailability in rat at 5 mg/kg; type: ADME, organism-based; settings: in vivo; method in brief: as §2
Rattus norvegicus [7] = experiment: (§6) MRT (INF) in rat at 1 mg/kg, iv; type: ADME, organism-based; settings: in vivo; method in brief: as §5
Rattus norvegicus [8] = experiment: (§7) Half life in rat at 5 mg/kg, po; type: ADME, organism-based; settings: in vivo; method in brief: as §2
[9] = AUC (0 to infinity) in rat at 1 mg/kg, iv; type: ADME, organism-based; set-up: dose 1 mg/kg, route intravenous, time infinity; settings: in vivo
Method in brief: (§8)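 Rats (n = 3) given a single 1 mg/kg iv dose in 20% HP-b-CD. Blood was drawn into EDTA tubes at 5, 15 and 30 min and at 1, 2, 4, 8 and 24 h. Plasma was separated by centrifugation, mixed with acetonitrile:H2O (1:1 v/v) and protein-precipitated with acetonitrile.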

Rattus norvegicus [10] = experiment: (§9) AUC (0 to infinity) in rat at 5 mg/kg, po; type: ADME, organism-based; set-up: dose 5 mg/kg, route oral, time infinity; settings: in vivo
Method in brief: (§10)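 Rats (n = 3) received a single 5 mg/kg oral dose in 0.5% HPMC. EDTA blood samples were taken at 15 and 30 min and at 1, 2, 4, 8 and 24 h. Plasma was obtained by centrifugation, mixed with acetonitrile:H2O (1:1 v/v) and precipitated with acetonitrile.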

[11] = Volume of distribution in rat at 1 mg/kg, iv; type: ADME, organism-based; settings: in vivo; method in brief: as §5
Rattus norvegicus [12] = experiment: (§11) Half life in rat at 1 mg/kg, iv; type: ADME, organism-based; settings: in vivo; method in brief: as §5
[13] = Tmax in rat at 1 mg/kg, iv; type: ADME, organism-based; settings: in vivo; method in brief: as §5
[14] = MRT (INF) in rat at 5 mg/kg, po; type: ADME, organism-based; settings: in vivo; method in brief: as §2
[15] = MRT (last) in rat at 1 mg/kg, iv; type: ADME, organism-based; settings: in vivo; method in brief: as §5
[16] = AUC (0 to time) in rat at 1 mg/kg, iv; type: ADME, organism-based; settings: in vivo; method in brief: as §8
[17] = AUC (0 to time) in rat at 5 mg/kg, po; type: ADME, organism-based; settings: in vivo; method in brief: as §10
Rattus norvegicus [18] = experiment: (§12) Tmax in rat at 5 mg/kg, po; type: ADME, organism-based; settings: in vivo; method in brief: as §2
Rattus norvegicus [19] = experiment: (§13) Cmax in rat at 1 mg/kg, iv; type: ADME, organism-based; set-up: dose 1 mg/kg, route intravenous; settings: in vivo; method in brief: as §5
[20] = (§14) Clearance in rat at 5 mg/kg, po; type: ADME, organism-based; settings: in vivo; method in brief: as §2
[21] = as §3; type: ADME, organism-based; set-up: dose 5 mg/kg, route oral; settings: in vivo; method in brief: as §2
Rattus norvegicus [22] = experiment: as §4; type: ADME, organism-based; settings: in vivo; method in brief: as §5
[23] = as §7; type: ADME, organism-based; settings: in vivo; method in brief: as §2
[24] = as §9; type: ADME, organism-based; set-up: dose 5 mg/kg, route oral, time infinity; settings: in vivo; method in brief: as §10
[25] = as §11; type: ADME, organism-based; settings: in vivo; method in brief: as §5
Rattus norvegicus [26] = experiment: (§15) Volume of distribution at steady state in rat at 1 mg/kg, iv; type: ADME, organism-based; settings: in vivo; method in brief: as §5
Rattus norvegicus [27] = experiment: Volume of distribution in rat at 5 mg/kg, po; type: ADME, organism-based; settings: in vivo; method in brief: as §2
Rattus norvegicus [28] = experiment: Volume of distribution at steady state in rat at 5 mg/kg, po; type: ADME, organism-based; settings: in vivo; method in brief: as §2
[29] = as §12; type: ADME, organism-based; settings: in vivo; method in brief: as §2
[30] = as §13; type: ADME, organism-based; set-up: dose 1 mg/kg, route intravenous; settings: in vivo; method in brief: as §5
[31] = as §6; type: ADME, organism-based; settings: in vivo; method in brief: as §5
Rattus norvegicus [32] = experiment: as §14; type: ADME, organism-based; settings: in vivo; method in brief: as §2
[33] = as §15; type: ADME, organism-based; settings: in vivo, read-out: Vdss; method in brief: as §5
[34] = Homo sapiens, LNCaP, 72 h, read-out: IC50

| SMILES | IC50 (LNCaP; [34]) [nM] | Ki (Androgen receptor [2]) | MRT last [3] [h] | bioavailability [6] [%] | AUC(0-inf) [9] [ng·h/mL] | Vd [11] [L/kg] | Tmax [13] [min] | MRT inf [14] [h] | MRT last [15] [h] | AUC [16] [ng·h/mL] | AUC [17] [ng·h/mL] | other results |
| --- | --- | --- | --- | --- | --- | --- | --- | --- | --- | --- | --- | --- |
| CNC(=O)c1ccc(N2C(=S)N(c3ccc(C#N)c(C(F)(F)F)c3)C(=O)[C@@H]2C)cc1F | 398 |  |  |  |  |  |  |  |  |  |  | Ki (Androgen receptor [1]): 95.3 nM |
| CNC(=O)c1ccc(N2C(=S)N(c3ccc(C#N)c(C(F)(F)F)c3)C(=O)[C@@]2(C)COC)cc1F | 185 | 40.6 nM |  |  |  |  |  |  |  |  |  |  |
| CNC(=O)c1ccc(N2C(=S)N(c3ccc(C#N)c(C(F)(F)F)c3)C(=O)[C@]2(C)COC)cc1F | 3170 | 798 nM |  |  |  |  |  |  |  |  |  |  |
| CNC(=O)c1ccc(N2C(=S)N(c3ccc(C#N)c(C(F)(F)F)c3)C(=O)C2(C)CO)cc1F (stereo not drawn) | 212 |  |  |  |  |  |  |  |  |  |  | Ki (Androgen receptor [1]): 43.3 nM |
| CNC(=O)c1ccc(N2C(=S)N(c3ccc(C#N)c(C(F)(F)F)c3)C(=O)C2(COC)COC)cc1F | 3370 | 585 nM |  |  |  |  |  |  |  |  |  |  |
| CNC(=O)c1ccc(N2CCC(=O)N(c3ccc(C#N)c(C(F)(F)F)c3)C2=S)cc1F | 3010 | 576 nM |  |  |  |  |  |  |  |  |  |  |
| CNC(=O)c1ccc(NC(=S)Nc2ccc(C#N)c(C(F)(F)F)c2)cc1F | > 10000 |  |  |  |  |  |  |  |  |  |  |  |
| CNC(=O)c1ccc(N2C(=S)N(c3ccc(C#N)c(C(F)(F)F)c3)C(=O)[C@]23CCOC3)cc1F | 79.2 | 18.4 nM | 6.9 | 100 | 2620 | 2.3 | 4.98 | 7.2 | 4.8 | 2570 | 13000 | Cmax (Rattus norvegicus [4]): 1062 ng/mL; clearance [5]: 6.67 mL/min/kg; MRT (Rattus norvegicus [7]): 5.3 h; t1/2 (Rattus norvegicus [8]): 5.2 h; AUC (Rattus norvegicus [10]): 13105 ng·h/mL; t1/2 (Rattus norvegicus [12]): 4.1 h; Tmax (Rattus norvegicus [18]): 2 h; Cmax (Rattus norvegicus [19]): 531 ng/mL |
| CNC(=O)c1ccc(N2C(=S)N(c3ccc(C#N)c(C(F)(F)F)c3)C(=O)[C@@]23CCOC3)cc1F | 2000 | 215 nM |  |  |  |  |  |  |  |  |  |  |
| COC(=O)c1ccc(N2C(=S)N(c3ccc(C#N)c(C(F)(F)F)c3)C(=O)[C@]23CCOC3)cc1F | 59 | 11.9 nM | 4.6 | 19 | 712 | 46 | 4.98 | 5 | 4.3 | 599 | 570 | CL/F [20]: 147 mL/min/kg; Cmax [21]: 104 ng/mL; CL (Rattus norvegicus [22]): 28.3 mL/min/kg; MRT (Rattus norvegicus [7]): 12.8 h; half-life [23]: 4.3 h; AUC(0-inf) [24]: 576 ng·h/mL; half-life [25]: 17.1 h; Vdss (Rattus norvegicus [26]): 1.6 L/kg; Vd (Rattus norvegicus [27]): 53 L/kg; Vdss (Rattus norvegicus [28]): 2 L/kg; Tmax [29]: 1.67 h; Cmax [30]: 518 ng/mL |
| N#Cc1ccc(N2C(=O)[C@]3(CCOC3)N(c3ccc(C(=O)O)c(F)c3)C2=S)cc1C(F)(F)F |  | Not Active | 3.5 | 29 | 509 | 8 | 4.98 | 4.2 | 0.5 | 497 | 716 | CL/F [20]: 117 mL/min/kg; Cmax [21]: 231 ng/mL; clearance [5]: 33.3 mL/min/kg; MRT inf [31]: 0.8 h; half-life [23]: 4 h; AUC(0-inf) [24]: 743 ng·h/mL; half-life [25]: 3.3 h; Vd (Rattus norvegicus [27]): 38.4 L/kg; IC50 (LNCaP; lncap): Not Active; Tmax [29]: 0.42 h; Cmax [30]: 1180 ng/mL |
| N#Cc1ccc(N2C(=O)[C@]3(CCOC3)N(c3ccc(C(N)=O)c(F)c3)C2=S)cc1C(F)(F)F | 71.4 | 14.1 nM | 3.1 | 87 | 303 | 7 | 4.98 | 3.7 | 1.6 | 295 | 1280 | CL (Rattus norvegicus [32]): 60 mL/min/kg; Cmax [21]: 261 ng/mL; clearance [5]: 55 mL/min/kg; MRT inf [31]: 1.8 h; t1/2 (Rattus norvegicus [8]): 1.8 h; AUC(0-inf) [24]: 1390 ng·h/mL; half-life [25]: 1.5 h; Vd [33]: 6.1 L/kg; Vd (Rattus norvegicus [27]): 9.4 L/kg; Vdss (Rattus norvegicus [28]): 22.3 L/kg; Tmax [29]: 2 h; Cmax [30]: 185 ng/mL |
| CNC(=O)c1ccc(N2C(=S)N(c3ccc(C#N)c(C(F)(F)F)c3)C(=O)C23CN(C(c2ccccc2)c2ccccc2)C3)cc1F |  | Not Active |  |  |  |  |  |  |  |  |  | IC50 (LNCaP; lncap): Not Active |
